{"data": "Published values gathered from unrelated publications", "target": "Serine/threonine-protein kinase DCLK3 (DCLK3, Homo sapiens, UniProt Q9C098)", "One construct used (Q9C098 1-648)": "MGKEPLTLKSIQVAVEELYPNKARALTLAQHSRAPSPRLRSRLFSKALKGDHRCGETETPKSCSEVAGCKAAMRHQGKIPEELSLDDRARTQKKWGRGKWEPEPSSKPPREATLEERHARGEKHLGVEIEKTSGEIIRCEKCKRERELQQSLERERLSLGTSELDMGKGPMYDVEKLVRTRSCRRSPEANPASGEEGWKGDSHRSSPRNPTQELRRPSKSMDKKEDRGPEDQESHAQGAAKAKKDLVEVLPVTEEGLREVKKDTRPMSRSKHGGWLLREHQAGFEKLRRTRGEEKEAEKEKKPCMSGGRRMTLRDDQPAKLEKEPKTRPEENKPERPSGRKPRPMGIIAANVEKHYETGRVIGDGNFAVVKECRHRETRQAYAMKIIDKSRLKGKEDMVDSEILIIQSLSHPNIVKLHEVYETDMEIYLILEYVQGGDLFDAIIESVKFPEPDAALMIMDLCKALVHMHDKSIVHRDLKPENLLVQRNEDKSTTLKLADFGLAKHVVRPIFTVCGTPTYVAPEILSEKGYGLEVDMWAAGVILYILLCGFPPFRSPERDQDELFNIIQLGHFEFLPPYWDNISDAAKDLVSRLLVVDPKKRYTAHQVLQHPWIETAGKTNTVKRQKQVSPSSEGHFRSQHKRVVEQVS", "note": "Lines come from different studies, so protocols differ."}
{"Compound": "CNC(=O)c1ccc(Nc2ncc(C(F)(F)F)c(NCc3nccnc3N(C)S(C)(=O)=O)n2)cc1", "test": "cell-free assay, competition with immobilised ligand", "setting": "0.1 µM", "remaining binding": "67%"}
{"Compound": "O=C(NCCCN1CCOCC1)c1ccc(Nc2nccc(-c3cc4ccccc4s3)n2)cc1", "test": "binding, competition with immobilised ligand", "setting": "1 µM", "remaining binding": "0.4%"}
{"Compound": "c1cnn2ncc(-c3ccnc(N4CCC45COC5)n3)c2c1", "test": "binding", "setting": "1 µM", "remaining binding": "100%"}
{"Compound": "CC(C)(O)c1cncc(-c2nc3ccc(F)cc3n2C2CC2)c1", "test": "cell-free assay, competition with immobilised ligand", "setting": "1 µM", "remaining binding": "100%"}
{"Compound": "c1cncc(-c2cccc(Nc3nccc(NC4CCCCC4)n3)c2)c1", "test": "binding, competition with immobilised ligand", "setting": "10 µM", "remaining binding": "80%"}
{"Compound": "COc1cnc(Nc2cccc(S(N)(=O)=O)c2)nc1N1CCN(c2ccccc2)C(=O)C1", "test": "binding, competition with immobilised ligand", "setting": "1 µM", "remaining binding": "100%"}
{"Compound": "N[C@H]1CCN(c2nccc(-c3cnn4ncccc34)n2)C1", "test": "binding", "setting": "1 µM", "remaining binding": "100%"}
{"Compound": "O=C(N1CCS(=O)(=O)CC1)N1C[C@H](c2ccc(OC(F)(F)F)cc2)C[C@H](c2nc(C3CC3)no2)C1", "test": "cell-free assay, competition with immobilised ligand", "setting": "1 µM", "remaining binding": "100%"}
{"Compound": "O=C(Nc1c[nH]nc1C(=O)NC1CCNCC1)c1cc(F)cc(F)c1", "test": "binding, competition with immobilised ligand", "setting": "1 µM", "remaining binding": "93%"}
{"Compound": "O=C(NS(=O)(=O)c1ccc(NCC2CCOCC2)c([N+](=O)[O-])c1)c1ccc(N2CCN(Cc3ccc(C(F)(F)F)cc3-c3ccc(Cl)cc3)CC2)cc1Oc1cnc2[nH]ccc2c1", "test": "cell-free assay, competition with immobilised ligand", "setting": "1 µM", "remaining binding": "93%"}
{"Compound": "C[C@@H]1CCN(c2nccc(-c3cnn4ncccc34)n2)C1", "test": "binding", "setting": "1 µM", "remaining binding": "100%"}
{"Compound": "C=CC(=O)N1CCC(C(=O)NCC(=O)N2CCN(c3nc(-c4cnc(N)nc4C(F)F)nc(N4CCOCC4)n3)CC2)CC1", "test": "binding, competition with immobilised ligand", "setting": "1 µM", "remaining binding": "96%"}
{"Compound": "O=C(c1ccc(Nc2nccc(-c3cc4ccccc4s3)n2)cc1)N1CCC(N2CCCC2)CC1", "test": "binding, competition with immobilised ligand", "setting": "1 µM", "remaining binding": "45%"}
{"Compound": "COc1ccc2c(c1)O[C@@H](c1ccc(OC)c(OC)c1)C[C@H]2NC(=O)C1(c2ccc3c(c2)OC(F)(F)O3)CC1", "test": "cell-free assay, competition with immobilised ligand", "setting": "1 µM", "remaining binding": "98%"}
{"Compound": "CN(C)c1ncc(F)c(-c2cnn3ncccc23)n1", "test": "binding", "setting": "1 µM", "remaining binding": "100%"}
{"Compound": "Nc1ncc2c(n1)-c1c([nH]c3ccc(C#CC4CC4)cc13)CCCC2", "test": "binding, competition with immobilised ligand", "setting": "1 µM", "remaining binding": "100%"}
{"Compound": "COc1ncc2cc3ccccc3nc2c1C#N", "test": "cell-free assay, competition with immobilised ligand", "setting": "5 µM", "remaining binding": "100%"}
{"Compound": "CN(C)c1nccc(-c2cnn3ncccc23)n1", "test": "binding", "setting": "1 µM", "remaining binding": "100%"}
{"Compound": "O=C(c1ccc(Nc2ncc(Cl)c(-c3cc4ccccc4s3)n2)cc1)N1CCC(N2CCCC2)CC1", "test": "binding, competition with immobilised ligand", "setting": "1 µM", "remaining binding": "0.9%"}
{"Compound": "CN(CCCC(F)(F)F)c1nccc(-c2cnn3ncccc23)n1", "test": "binding", "setting": "1 µM", "remaining binding": "85%"}
{"Compound": "N#CC1(c2ccccn2)CCN(Cc2cc(C(=O)N3CCCC3)c(=O)n3ccccc23)CC1", "test": "cell-free assay, competition with immobilised ligand", "setting": "1 µM", "remaining binding": "100%"}
